Tested on: Fibroblast
Assay: Multiplex assay against human fibroblast
Format: toxicity, cell-based
Outline: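 Live cells were stained at seeding with Hoechst33342, BioTracker Green Microtubule Cytoskeleton Dye, MitoTracker Red and Annexin V Alexa Fluor 680, then imaged on a CQ1 microscope at 37°C and 5% CO2 after compound addition. CellPathfinder machine-learning gating split cells into Hoechst high-intensity objects or normal cells. Normal cells were split into healthy, pyknosed or fragmented nuclei, and pyknosed cells into mitotic or apoptotic. Tubulin, mitochondrial-mass and membrane-permeability phenotypes are per cents of healthy-nucleus cells.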

[1] = 12 h, 1 µM, compound concentration 1 uM, replicate 1
[2] = 12 h, 1 µM, compound concentration 1 uM, replicate 2
[3] = 12 h, 10 µM, compound concentration 10 uM, replicate 1
[4] = 12 h, 10 µM, compound concentration 10 uM, replicate 2
[5] = 24 h, 1 µM, compound concentration 1 uM, replicate 1
[6] = 24 h, 1 µM, compound concentration 1 uM, replicate 2
[7] = 24 h, 10 µM, compound concentration 10 uM, replicate 1
[8] = 24 h, 10 µM, compound concentration 10 uM, replicate 2
[9] = 48 h, 1 µM, compound concentration 1 uM, replicate 1
[10] = 48 h, 1 µM, compound concentration 1 uM, replicate 2
[11] = 48 h, 10 µM, compound concentration 10 uM, replicate 1
[12] = 48 h, 10 µM, compound concentration 10 uM, replicate 2

SMILES: O=C(c1cc2c(cc1F)OC(c1ccc(F)cc1)(c1ccc(Cl)cc1Cl)O2)N1CCOCC1 (configuration not stated)
- Population Apoptotic (%) [1]: 51%
- Population Fragmented Nuclei (%) [1]: 18%
- Population Healthy Nuclei (%) [1]: 47%
- Population Hoechst High Intensity Objects (%) [1]: 13%
- Population Membrane Permeable-Phenotype (%) [1]: 19%
- Population Mitochondria Different-Phenotype (%) [1]: 6%
- Population Mitotic Cells (%) [1]: 48%
- Population Normal (%) [1]: 86%
- Population Pyknosed Nuclei (%) [1]: 34%
- Population Tubulin-Different-Phenotype (%) [1]: 56%
- Total Cell Count [1]: 112
- Population Apoptotic (%) [2]: 50%
- Population Healthy Nuclei (%) [2]: 68%
- Population Hoechst High Intensity Objects (%) [2]: 7%
- Population Membrane Permeable-Phenotype (%) [2]: 9%
- Population Mitochondria Different-Phenotype (%) [2]: 12%
- Population Mitotic Cells (%) [2]: 50%
- Population Normal (%) [2]: 92%
- Population Pyknosed Nuclei (%) [2]: 12%
- Population Tubulin-Different-Phenotype (%) [2]: 15%
- Total Cell Count [2]: 78
- Population Apoptotic (%) [3]: 71%
- Population Fragmented Nuclei (%) [3]: 31%
- Population Healthy Nuclei (%) [3]: 29%
- Population Hoechst High Intensity Objects (%) [3]: 12%
- Population Membrane Permeable-Phenotype (%) [3]: 4%
- Population Mitochondria Different-Phenotype (%) [3]: 43%
- Population Mitotic Cells (%) [3]: 28%
- Population Normal (%) [3]: 87%
- Population Pyknosed Nuclei (%) [3]: 38%
- Population Tubulin-Different-Phenotype (%) [3]: 17%
- Total Cell Count [3]: 176
- Population Fragmented Nuclei (%) [4]: 10%
- Population Healthy Nuclei (%) [4]: 78%
- Population Hoechst High Intensity Objects (%) [4]: 4%
- Population Membrane Permeable-Phenotype (%) [4]: 47%
- Population Mitochondria Different-Phenotype (%) [4]: 96%
- Population Normal (%) [4]: 95%
- Population Pyknosed Nuclei (%) [4]: 10%
- Population Tubulin-Different-Phenotype (%) [4]: 100%
- Total Cell Count [4]: 52
- Population Apoptotic (%) [5]: 26%
- Population Fragmented Nuclei (%) [5]: 17%
- Population Healthy Nuclei (%) [5]: 61%
- Population Hoechst High Intensity Objects (%) [5]: 18%
- Population Membrane Permeable-Phenotype (%) [5]: 18%
- Population Mitochondria Different-Phenotype (%) [5]: 12%
- Population Mitotic Cells (%) [5]: 73%
- Population Normal (%) [5]: 81%
- Population Pyknosed Nuclei (%) [5]: 21%
- Population Tubulin-Different-Phenotype (%) [5]: 50%
- Total Cell Count [5]: 108
- Population Apoptotic (%) [6]: 33%
- Population Fragmented Nuclei (%) [6]: 5%
- Population Healthy Nuclei (%) [6]: 88%
- Population Hoechst High Intensity Objects (%) [6]: 10%
- Population Membrane Permeable-Phenotype (%) [6]: 10%
- Population Mitochondria Different-Phenotype (%) [6]: 15%
- Population Mitotic Cells (%) [6]: 66%
- Population Normal (%) [6]: 89%
- Population Pyknosed Nuclei (%) [6]: 5%
- Population Tubulin-Different-Phenotype (%) [6]: 21%
- Total Cell Count [6]: 85
- Population Apoptotic (%) [7]: 67%
- Population Fragmented Nuclei (%) [7]: 32%
- Population Healthy Nuclei (%) [7]: 32%
- Population Hoechst High Intensity Objects (%) [7]: 12%
- Population Membrane Permeable-Phenotype (%) [7]: 2%
- Population Mitochondria Different-Phenotype (%) [7]: 81%
- Population Mitotic Cells (%) [7]: 32%
- Population Normal (%) [7]: 87%
- Population Pyknosed Nuclei (%) [7]: 35%
- Population Tubulin-Different-Phenotype (%) [7]: 16%
- Total Cell Count [7]: 169
- Population Apoptotic (%) [8]: 66%
- Population Fragmented Nuclei (%) [8]: 8%
- Population Healthy Nuclei (%) [8]: 62%
- Population Hoechst High Intensity Objects (%) [8]: 6%
- Population Membrane Permeable-Phenotype (%) [8]: 64%
- Population Mitochondria Different-Phenotype (%) [8]: 100%
- Population Mitotic Cells (%) [8]: 33%
- Population Normal (%) [8]: 93%
- Population Pyknosed Nuclei (%) [8]: 29%
- Population Tubulin-Different-Phenotype (%) [8]: 100%
- Total Cell Count [8]: 58
- Population Apoptotic (%) [9]: 42%
- Population Fragmented Nuclei (%) [9]: 31%
- Population Healthy Nuclei (%) [9]: 50%
- Population Hoechst High Intensity Objects (%) [9]: 11%
- Population Membrane Permeable-Phenotype (%) [9]: 15%
- Population Mitochondria Different-Phenotype (%) [9]: 11%
- Population Mitotic Cells (%) [9]: 57%
- Population Normal (%) [9]: 88%
- Population Pyknosed Nuclei (%) [9]: 18%
- Population Tubulin-Different-Phenotype (%) [9]: 43%
- Total Cell Count [9]: 119
- Population Apoptotic (%) [10]: 33%
- Population Fragmented Nuclei (%) [10]: 18%
- Population Healthy Nuclei (%) [10]: 73%
- Population Hoechst High Intensity Objects (%) [10]: 12%
- Population Membrane Permeable-Phenotype (%) [10]: 8%
- Population Mitochondria Different-Phenotype (%) [10]: 5%
- Population Mitotic Cells (%) [10]: 66%
- Population Normal (%) [10]: 87%
- Population Pyknosed Nuclei (%) [10]: 7%
- Population Tubulin-Different-Phenotype (%) [10]: 37%
- Total Cell Count [10]: 90
- Population Apoptotic (%) [11]: 80%
- Population Fragmented Nuclei (%) [11]: 33%
- Population Healthy Nuclei (%) [11]: 42%
- Population Hoechst High Intensity Objects (%) [11]: 14%
- Population Membrane Permeable-Phenotype (%) [11]: 1%
- Population Mitochondria Different-Phenotype (%) [11]: 70%
- Population Mitotic Cells (%) [11]: 20%
- Population Normal (%) [11]: 85%
- Population Pyknosed Nuclei (%) [11]: 24%
- Population Tubulin-Different-Phenotype (%) [11]: 6%
- Total Cell Count [11]: 167
- Population Apoptotic (%) [12]: 81%
- Population Fragmented Nuclei (%) [12]: 34%
- Population Healthy Nuclei (%) [12]: 56%
- Population Hoechst High Intensity Objects (%) [12]: 12%
- Population Membrane Permeable-Phenotype (%) [12]: 0%
- Population Mitochondria Different-Phenotype (%) [12]: 90%
- Population Mitotic Cells (%) [12]: 18%
- Population Normal (%) [12]: 87%
- Population Pyknosed Nuclei (%) [12]: 9%
- Population Tubulin-Different-Phenotype (%) [12]: 3%
- Total Cell Count [12]: 133

SMILES: Cc1nc(N2CC[C@H](O)C2)ncc1-c1cc(C(F)(F)F)cc2[nH]ncc12
- Population Apoptotic (%) [1]: 70%
- Population Fragmented Nuclei (%) [1]: 32%
- Population Healthy Nuclei (%) [1]: 49%
- Population Hoechst High Intensity Objects (%) [1]: 12%
- Population Membrane Permeable-Phenotype (%) [1]: 10%
- Population Mitochondria Different-Phenotype (%) [1]: 6%
- Population Mitotic Cells (%) [1]: 29%
- Population Normal (%) [1]: 87%
- Population Pyknosed Nuclei (%) [1]: 18%
- Population Tubulin-Different-Phenotype (%) [1]: 7%
- Total Cell Count [1]: 193
- Population Apoptotic (%) [2]: 20%
- Population Fragmented Nuclei (%) [2]: 42%
- Population Healthy Nuclei (%) [2]: 33%
- Population Hoechst High Intensity Objects (%) [2]: 40%
- Population Membrane Permeable-Phenotype (%) [2]: 28%
- Population Mitochondria Different-Phenotype (%) [2]: 28%
- Population Mitotic Cells (%) [2]: 80%
- Population Normal (%) [2]: 60%
- Population Pyknosed Nuclei (%) [2]: 23%
- Population Tubulin-Different-Phenotype (%) [2]: 50%
- Total Cell Count [2]: 70
- Population Apoptotic (%) [3]: 66%
- Population Fragmented Nuclei (%) [3]: 24%
- Population Healthy Nuclei (%) [3]: 61%
- Population Hoechst High Intensity Objects (%) [3]: 15%
- Population Membrane Permeable-Phenotype (%) [3]: 3%
- Population Mitochondria Different-Phenotype (%) [3]: 7%
- Population Mitotic Cells (%) [3]: 33%
- Population Normal (%) [3]: 84%
- Population Pyknosed Nuclei (%) [3]: 14%
- Population Tubulin-Different-Phenotype (%) [3]: 4%
- Total Cell Count [3]: 218
- Population Apoptotic (%) [4]: 50%
- Population Fragmented Nuclei (%) [4]: 68%
- Population Healthy Nuclei (%) [4]: 21%
- Population Hoechst High Intensity Objects (%) [4]: 22%
- Population Membrane Permeable-Phenotype (%) [4]: 15%
- Population Mitochondria Different-Phenotype (%) [4]: 15%
- Population Mitotic Cells (%) [4]: 50%
- Population Normal (%) [4]: 77%
- Population Pyknosed Nuclei (%) [4]: 9%
- Population Tubulin-Different-Phenotype (%) [4]: 15%
- Total Cell Count [4]: 79
- Population Apoptotic (%) [5]: 48%
- Population Fragmented Nuclei (%) [5]: 29%
- Population Healthy Nuclei (%) [5]: 47%
- Population Hoechst High Intensity Objects (%) [5]: 12%
- Population Membrane Permeable-Phenotype (%) [5]: 9%
- Population Mitochondria Different-Phenotype (%) [5]: 9%
- Population Mitotic Cells (%) [5]: 51%
- Population Normal (%) [5]: 87%
- Population Pyknosed Nuclei (%) [5]: 22%
- Population Tubulin-Different-Phenotype (%) [5]: 12%
- Total Cell Count [5]: 183
- Population Apoptotic (%) [6]: 60%
- Population Fragmented Nuclei (%) [6]: 45%
- Population Healthy Nuclei (%) [6]: 30%
- Population Hoechst High Intensity Objects (%) [6]: 35%
- Population Membrane Permeable-Phenotype (%) [6]: 30%
- Population Mitochondria Different-Phenotype (%) [6]: 7%
- Population Mitotic Cells (%) [6]: 40%
- Population Normal (%) [6]: 64%
- Population Pyknosed Nuclei (%) [6]: 23%
- Population Tubulin-Different-Phenotype (%) [6]: 23%
- Total Cell Count [6]: 65
- Population Apoptotic (%) [7]: 65%
- Population Fragmented Nuclei (%) [7]: 22%
- Population Healthy Nuclei (%) [7]: 63%
- Population Hoechst High Intensity Objects (%) [7]: 15%
- Population Membrane Permeable-Phenotype (%) [7]: 7%
- Population Mitochondria Different-Phenotype (%) [7]: 3%
- Population Mitotic Cells (%) [7]: 34%
- Population Normal (%) [7]: 84%
- Population Pyknosed Nuclei (%) [7]: 14%
- Population Tubulin-Different-Phenotype (%) [7]: 3%
- Total Cell Count [7]: 239
- Population Apoptotic (%) [8]: 83%
- Population Fragmented Nuclei (%) [8]: 67%
- Population Healthy Nuclei (%) [8]: 22%
- Population Hoechst High Intensity Objects (%) [8]: 24%
- Population Membrane Permeable-Phenotype (%) [8]: 38%
- Population Mitochondria Different-Phenotype (%) [8]: 30%
- Population Mitotic Cells (%) [8]: 16%
- Population Normal (%) [8]: 75%
- Population Pyknosed Nuclei (%) [8]: 10%
- Population Tubulin-Different-Phenotype (%) [8]: 46%
- Total Cell Count [8]: 77

Reference: ChEMBL document CHEMBL4689842, “EUbOPEN Chemogenomics Library wave 1” (2021)
